In brackets after ≈: the same amount, converted by molar mass.
Key:
Type in all cases: functional
Enterococcus faecalis [1] = experiment: Antibacterial activity against vancomycin resistant Enterococcus faecalis NCTC12204 measured after overnight incubation by microbroth dilution method
In short: (§1)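 Microbroth dilution: DMSO stocks diluted in water, 2-fold series. Overnight TSB cultures back-diluted to OD 0.01 and mixed 1:1 with compound. Incubated overnight at 37 °C; MIC taken as lowest concentration without visible growth (<0.1 OD600). Run in duplicate; matching DMSO levels checked for effect on growth.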

Enterococcus faecalis [2] = experiment: Antibacterial activity against vancomycin resistant Enterococcus faecalis NCTC12201 measured after overnight incubation by microbroth dilution method; in short: as §1
Enterococcus faecalis [3] = experiment: Antibacterial activity against vancomycin sensitive Enterococcus faecalis NCTC775 measured after overnight incubation by microbroth dilution method; in short: as §1
Staphylococcus aureus [4] = experiment: Antibacterial activity against methicillin-resistant Staphylococcus aureus EMRSA15 measured after overnight incubation by microbroth dilution method; in short: as §1
Staphylococcus aureus [5] = experiment: Antibacterial activity against methicillin-sensitive Staphylococcus aureus ATCC 9144 measured after overnight incubation by microbroth dilution method; in short: as §1
Staphylococcus aureus [6] = experiment: Antibacterial activity against methicillin-resistant Staphylococcus aureus MRSA252 measured after overnight incubation by microbroth dilution method; in short: as §1
Staphylococcus aureus [7] = experiment: Antibacterial activity against methicillin sensitive Staphylococcus aureus NCTC 6571 measured after overnight incubation by microbroth dilution method; in short: as §1
Staphylococcus aureus [8] = experiment: Antibacterial activity against methicillin resistant Staphylococcus aureus NCTC13616 measured after overnight incubation by microbroth dilution method; in short: as §1
Staphylococcus aureus [9] = experiment: Antibacterial activity against methicillin resistant Staphylococcus aureus NCTC13277 measured after overnight incubation by microbroth dilution method; in short: as §1
Klebsiella pneumoniae [10] = experiment: Antibacterial activity against Klebsiella pneumoniae NCTC13368 measured after overnight incubation by microbroth dilution method
In short: (§2)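 Microbroth dilution MIC. Compound DMSO stocks were diluted in water as a 2-fold series. Overnight TSB cultures were back-diluted to OD 0.01 and mixed 1:1 with compound. Plates were incubated overnight at 37 °C. MIC was the lowest concentration without visible growth (<0.1 OD600), run in duplicate.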

Klebsiella pneumoniae [11] = experiment: Antibacterial activity against Klebsiella pneumoniae M6 measured after overnight incubation by microbroth dilution method; in short: as §2
Acinetobacter baumannii [12] = experiment: Antibacterial activity against Acinetobacter baumannii AYE measured after overnight incubation by microbroth dilution method; in short: as §2
Acinetobacter baumannii [13] = experiment: Antibacterial activity against Acinetobacter baumannii ATCC 17978 measured after overnight incubation by microbroth dilution method; in short: as §2
Pseudomonas aeruginosa [14] = experiment: Antibacterial activity against Pseudomonas aeruginosa PAO1 measured after overnight incubation by microbroth dilution method; in short: as §2
Pseudomonas aeruginosa [15] = experiment: Antibacterial activity against Pseudomonas aeruginosa NCTC13437 measured after overnight incubation by microbroth dilution method; in short: as §2
Escherichia coli = experiment: Antibacterial activity against Escherichia coli NCTC12923 measured after overnight incubation by microbroth dilution method; in short: as §2

| Structure (SMILES) | MIC (Enterococcus faecalis [1]) [µg/mL] | MIC (Enterococcus faecalis [2]) [µg/mL] | MIC (Enterococcus faecalis [3]) [µg/mL] | MIC (Staphylococcus aureus [4]) [µg/mL] | MIC (Staphylococcus aureus [5]) [µg/mL] | MIC (Staphylococcus aureus [6]) [µg/mL] | MIC (Staphylococcus aureus [7]) [µg/mL] | MIC (Staphylococcus aureus [8]) [µg/mL] | MIC (Staphylococcus aureus [9]) [µg/mL] | MIC (Klebsiella pneumoniae [10]) [µg/mL] | MIC (Klebsiella pneumoniae [11]) [µg/mL] | MIC (Acinetobacter baumannii [12]) [µg/mL] | MIC (Acinetobacter baumannii [13]) [µg/mL] | MIC (Pseudomonas aeruginosa [14]) [µg/mL] | MIC (Pseudomonas aeruginosa [15]) [µg/mL] | MIC (Escherichia coli) [µg/mL] |
| --- | --- | --- | --- | --- | --- | --- | --- | --- | --- | --- | --- | --- | --- | --- | --- | --- |
| Cc1cc(CN2CCN(C3C4CC5CC(C4)CC3C5)CC2)c(C)n1-c1ccccc1F (stereo not drawn) | 32 (≈ 75.9 µM) | 32 (≈ 75.9 µM) | 32 (≈ 75.9 µM) | 32 (≈ 75.9 µM) | 32 (≈ 75.9 µM) | 32 (≈ 75.9 µM) |  |  |  |  |  |  |  |  |  |  |
| Cc1cc(CNCc2ccccc2)c(C)n1-c1ccc(F)cc1 | 32 (≈ 104 µM) | 64 (≈ 208 µM) | 64 (≈ 208 µM) | > 128 | > 128 | 64 (≈ 208 µM) |  |  |  |  |  |  |  |  |  |  |
| Cc1ccc(CNCc2cc(C)n(-c3ccc(Cl)cc3)c2C)cc1 | 32 (≈ 94.4 µM) | 64 (≈ 189 µM) | 64 (≈ 189 µM) | 64 (≈ 189 µM) | 64 (≈ 189 µM) | 64 (≈ 189 µM) |  |  |  |  |  |  |  |  |  |  |
| Cc1c(CNC2CCCCC2)cc(-c2ccc(F)cc2)n1-c1ccc(Cl)cc1 | 4 (≈ 10.1 µM) | 4 (≈ 10.1 µM) | 8 (≈ 20.2 µM) |  |  |  | 8 (≈ 20.2 µM) | 8 (≈ 20.2 µM) | 8 (≈ 20.2 µM) | > 128 | > 128 | 128 (≈ 322 µM) | 128 (≈ 322 µM) | > 128 | > 128 | > 128 |
| Cc1cc(CNC2C3CC4CC(C3)CC2C4)c(C)n1-c1ccc(Cl)cc1 (stereo not drawn) | 64 (≈ 173 µM) | 128 (≈ 347 µM) | 128 (≈ 347 µM) | > 128 | 128 (≈ 347 µM) | 128 (≈ 347 µM) |  |  |  |  |  |  |  |  |  |  |
| Cc1cc(CNOCc2ccccc2)c(C)n1-c1ccc(F)cc1 | > 64 | > 64 | > 64 | > 64 | > 64 | > 64 |  |  |  |  |  |  |  |  |  |  |
| Cc1c(CNC2CCCCC2)cc(-c2ccc(C(C)(C)C)cc2)n1-c1ccc(Cl)cc1 | 2 (≈ 4.6 µM) | 2 (≈ 4.6 µM) | 4 (≈ 9.19 µM) |  |  |  | 4 (≈ 9.19 µM) | 4 (≈ 9.19 µM) | 4 (≈ 9.19 µM) | > 128 | > 128 | > 128 | > 128 | > 128 | > 128 | > 128 |
| Cc1c(CNC2CCCCC2)cc(-c2ccc(Cl)cc2)n1-c1cccc(F)c1 | 4 (≈ 10.1 µM) | 4 (≈ 10.1 µM) | 8 (≈ 20.2 µM) |  |  |  | 8 (≈ 20.2 µM) | 8 (≈ 20.2 µM) | 8 (≈ 20.2 µM) | > 128 | > 128 | 128 (≈ 322 µM) | 128 (≈ 322 µM) | > 128 | > 128 | > 128 |
| Cc1cc(CN2CCN(C3CC4CCC3C4)CC2)c(C)n1-c1ccc(Cl)cc1 (stereo not drawn) | 32 (≈ 80.4 µM) | 32 (≈ 80.4 µM) | 64 (≈ 161 µM) | 64 (≈ 161 µM) | 64 (≈ 161 µM) | 64 (≈ 161 µM) |  |  |  |  |  |  |  |  |  |  |
| Cc1cc(CN2CCN(C3C4CC5CC(C4)CC3C5)CC2)c(C)n1-c1ccc(C(C)C)cc1 (stereo not drawn) | 8 (≈ 17.9 µM) | 8 (≈ 17.9 µM) | 16 (≈ 35.9 µM) | 32 (≈ 71.8 µM) | 32 (≈ 71.8 µM) | 32 (≈ 71.8 µM) |  |  |  |  |  |  |  |  |  |  |
| Cc1c(CNC2C3CC4CC(C3)CC2C4)cc(-c2ccc(Cl)cc2)n1-c1ccc(Cl)cc1 (stereo not drawn) | 2 (≈ 4.3 µM) | 2 (≈ 4.3 µM) | 4 (≈ 8.59 µM) |  |  |  | 4 (≈ 8.59 µM) | 4 (≈ 8.59 µM) | 4 (≈ 8.59 µM) | > 128 | > 128 | > 128 | > 128 | > 128 | > 128 | > 128 |
| Cc1cc(CN2CCN(C3CCCCC3)CC2)c(C)n1-c1ccc(Cl)cc1 | 128 (≈ 332 µM) | 128 (≈ 332 µM) | 128 (≈ 332 µM) | > 128 | 128 (≈ 332 µM) | > 128 |  |  |  |  |  |  |  |  |  |  |
| Cc1c(CNC2CCCCCC2)cc(-c2ccc(Cl)cc2)n1-c1ccc(F)cc1 | 2 (≈ 4.87 µM) | 4 (≈ 9.73 µM) | 4 (≈ 9.73 µM) |  |  |  | 4 (≈ 9.73 µM) | 8 (≈ 19.5 µM) | 4 (≈ 9.73 µM) | > 128 | > 128 | 128 (≈ 311 µM) | > 128 | > 128 | > 128 | 128 (≈ 311 µM) |
| Cc1cc(CN2CCN(C3C4CC5CC(C4)CC3C5)CC2)c(C)n1-c1ccc(Cl)cc1 (stereo not drawn) | 16 (≈ 36.5 µM) | 16 (≈ 36.5 µM) | 16 (≈ 36.5 µM) | 32 (≈ 73 µM) | 16 (≈ 36.5 µM) | 32 (≈ 73 µM) |  |  |  |  |  |  |  |  |  |  |
| Cc1c(CNC2CCC(NC(=N)N)CC2)cc(-c2ccc(Cl)cc2)n1-c1ccc([N+](=O)[O-])cc1 (stereo not drawn) | 16 (≈ 33.3 µM) | 64 (≈ 133 µM) | 32 (≈ 66.5 µM) |  |  |  | 4 (≈ 8.32 µM) | 8 (≈ 16.6 µM) | 8 (≈ 16.6 µM) | > 128 | > 128 | > 128 | 64 (≈ 133 µM) | > 128 | > 128 | 64 (≈ 133 µM) |
| Cc1c(CNC2CCCCC2)cc(-c2ccc(Cl)cc2)n1-c1ccccc1C(F)(F)F | 2 (≈ 4.47 µM) | 4 (≈ 8.95 µM) | 4 (≈ 8.95 µM) |  |  |  | 4 (≈ 8.95 µM) | 8 (≈ 17.9 µM) | 8 (≈ 17.9 µM) | > 128 | > 128 | 128 (≈ 286 µM) | > 128 | > 128 | > 128 | > 128 |
| Cc1c(CNC(C)C)cc(-c2ccc(Cl)cc2)n1-c1ccc(Cl)cc1 | 4 (≈ 10.7 µM) | 8 (≈ 21.4 µM) | 8 (≈ 21.4 µM) |  |  |  | 8 (≈ 21.4 µM) | 8 (≈ 21.4 µM) | 8 to 16 (≈ 21.4 to 42.9 µM) | > 128 | > 128 | 64 (≈ 171 µM) | 32 (≈ 85.7 µM) | > 128 | > 128 | 32 to 128 (≈ 85.7 to 343 µM) |

Source: ChEMBL document CHEMBL4359823, “Switching on the activity of 1,5-diaryl-pyrrole derivatives against drug-resistant ESKAPE bacteria: Structure-activity relationships and mode of action studies” (Eur J Med Chem, 2019)
